Calls of active or inactive are those of the source. No cut-off for these calls is given here.
What was measured:
[1] = system: A-431; assay: Cytotoxicity against EGF-stimulated human A431 cells at 1 to 5 uM after 24 hrs by WST1 assay; assay type: cell-based; settings: a-431, 24 h
Summary of the method: (§1)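 A431 cells serum-starved 24 h, pretreated 30 min at 1 or 5 μM, then EGF 25 ng/mL for 24 h or 48 h. WST-1 reagent 5–10 min at 37 °C; absorbance 450 nm, reference 600 nm.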

[2] = system: A-431; assay: Cytotoxicity against EGF-stimulated human A431 cells at 1 to 5 uM after 48 hrs by WST1 assay; assay type: cell-based; settings: a-431, 48 h; summary of the method: as §1
[3] = system: A-431; assay: Antiinflammatory activity in human A431 cells assessed as inhibition of EGF-stimulated COX2 mRNA level pretreated for 30 mins before EGF challenge measured after 3 hrs by RT-PCR analysis; assay type: functional, cell-based
Summary of the method: (§2)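 A431 cells serum-starved 24 h, pretreated 30 min at 0.1, 1 or 5 μM, then EGF 25 ng/mL for 3 h. Total RNA by Trizol, reverse-transcribed; COX-1 and COX-2 amplified by PCR (35 cycles: 94 °C 30 s, 58 °C 30 s, 72 °C 1 min). Products run on 2% agarose, ethidium bromide stained.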

[4] = system: A-431; assay: Antiinflammatory activity in human A431 cells assessed as inhibition of EGF-stimulated COX1 mRNA level pretreated for 30 mins before EGF challenge measured after 3 hrs by RT-PCR analysis; assay type: functional, cell-based; summary of the method: as §2
[5] = system: RAW264.7; assay: Antiinflammatory activity in mouse RAW264.7 cells assessed as inhibition of LPS-stimulated COX2 expression pretreated for 30 mins before LPS challenge measured after 3 hrs by RT-PCR analysis; assay type: functional, cell-based
Summary of the method: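 Raw 264.7 mouse macrophages serum-starved 24 h, pretreated 30 min at 0.1, 1 or 5 μM, then LPS 10 μg/mL for 3 h. Total RNA by Trizol; COX-2 mRNA by RT-PCR (35 cycles), read on agarose gel with ethidium bromide.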

[6] = system: A-431; assay: Antiinflammatory activity in human A431 cells assessed as reduction of EGF-stimulated COX2 promoter activity at 0.1 to 5 uM after 24 hrs by luciferase reporter gene assay; assay type: functional, cell-based
Summary of the method: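 A431 cells transiently transfected (Lipofectamine 2000) with 0.5 μg COX-2 promoter luciferase plasmid pXC 918 for 24 h. Then treated with compound and stimulated with EGF. Dual-luciferase read-out normalised to lysate protein; means ± SEM, Student's t-test.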

[7] = system: A-431; assay: Antiinflammatory activity in human A431 cells assessed as reduction of EGF-stimulated COX2 protein expression pretreated with compound before EGF challenge measured by Western blotting analysis; assay type: functional, cell-based
Summary of the method: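 A431 cells serum-starved, pretreated with compound, then EGF-stimulated. 40 μg lysate (RIPA) run on 12.5% SDS-PAGE, blotted to nitrocellulose. Probed 16 h at 4 °C with mouse anti-COX-2 (1:2000) and β-actin (1:20 000), anti-mouse IgG secondary, ECL detection.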

[8] = system: A-431; assay: Inhibition of CREB promoter activity in EGF-stimulated human A431 cells at 1 to 5 uM pretreated for 30 mins before EGF challenge measured after 3 hrs by luciferase reporter gene analysis; assay type: cell-based
Summary of the method: (§3)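 A431 cells transiently transfected with 0.5 μg CRE-promoter plasmid pXC 80 (CREB) or NFAT-promoter luciferase plasmid. After 24 h, pretreated 30 min at 1 or 5 μM, then EGF 25 ng/mL for 3 h. Luciferase normalised to lysate protein.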

[9] = system: A-431; assay: Inhibition of NFAT promoter activity in EGF-stimulated human A431 cells at 1 to 5 uM pretreated for 30 mins before EGF challenge measured after 3 hrs by luciferase reporter gene analysis; assay type: cell-based; summary of the method: as §3
[10] = system: A-431; assay: Antiinflammatory activity in human A431 cells assessed as decrease in thapsigargin-induced calcium influx at 1 uM pretreated for 30 mins before thapsigargin challenge measured by fluorescence analysis; assay type: functional, cell-based
Summary of the method: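 A431 cells on glass coverslips (24 or 48 h), loaded with 1 μM Fluo-4 at 37 °C for 20 min in the dark. Store-operated influx evoked by 2 μM thapsigargin; Fluo-4 read by time-lapse videomicroscopy; 15–20 cells pooled.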

In the case of CCCCCCCCCC[C@@H](O)[C@H]1CC[C@H]([C@H]2CC[C@H]([C@H](O)CCCCCCCCCCCCC3=C[C@H](C)OC3=O)O2)O1 [ISODESAACETYLUVARICIN], the Activity [1] is reported as “Non-toxic”, the Activity [2] is reported as “Non-toxic” and the inhibition [3] is reported as “Dose-dependent effect”. For the same compound, the inhibition [4] was “inactive”, the inhibition [5] was “Active” and the Activity [6] was “Active”. For the same compound, the Activity [7] was “Dose-dependent effect”, the inhibition [8] was “Active” and the inhibition [9] was “Active”. For the same compound, the Activity [10] was “inactive”.

Reference: ChEMBL document CHEMBL2034934, “Isodesacetyluvaricin, an Annonaceous acetogenin, specifically inhibits gene expression of cyclooxygenase-2” (J Nat Prod, 2012)
